Results from different studies.
Method: competition with immobilised ligand
JAK2 JH1: Tyrosine-protein kinase JAK2, JH1 (JAK2, Homo sapiens, UniProt O60674)

Structure (SMILES)	target	test	setting	remaining binding [%]
CS(=O)(=O)N1CCCC(NC(=O)[C@H](CCC2CCCCC2)NC(=O)c2ccc(CNC(=O)c3cnc4ccccn34)cc2)C1 (stereo partly shown)	JAK2 JH1	cell-free assay	0.1 µM	100
O=C(c1ccc(Nc2ncc(Cl)c(-c3cc4ccccc4s3)n2)cc1)N1CCC(N2CCCC2)CC1	JAK2 JH1	binding	1 µM	0
O=C(Nc1cccnn1)N1CCC(=Cc2cccc(Oc3ccc(C(F)(F)F)cn3)c2)CC1	JAK2 JH1	cell-free assay	1 µM	100
Cc1cnn2ncc(-c3ccnc(N(C)C)n3)c2c1	JAK2 JH1	cell-free assay	1 µM	93
CNC(=O)[C@@H]1CC[C@@H](n2c(-c3ccc4cnccc4c3)nc3ccc(C(=O)NCc4cccc(C(N)=O)c4)cc32)C1	JAK2 JH1	binding	1 µM	100
O=C(NS(=O)(=O)c1ccc(NCC2CCOCC2)c([N+](=O)[O-])c1)c1ccc(N2CCN(Cc3ccc(C(F)(F)F)cc3-c3ccc(Cl)cc3)CC2)cc1Oc1cnc2[nH]ccc2c1	JAK2 JH1	cell-free assay	1 µM	90
CN(C)c1nccc(-c2cnn3ncccc23)n1	JAK2 JH1	cell-free assay	1 µM	49
O=C(NCC1CCOCC1)c1n[nH]cc1NC(=O)c1c(F)cccc1F	JAK2 JH1	binding	1 µM	85
O=C(c1ccc(Nc2ncc(Cl)c(-c3ccc(Cl)s3)n2)cc1)N1CCC(N2CCCC2)CC1	JAK2 JH1	binding	1 µM	1.3
COc1cnc(Nc2cccc(S(N)(=O)=O)c2)nc1N1CCN(c2ccccc2)C(=O)C1	JAK2 JH1	binding	1 µM	6.1
N#Cc1ccccc1CSc1nnc2c(n1)[nH]c1ccccc12	JAK2 JH1	binding	10 µM	100
FC(F)(F)Oc1cccc(-c2cnc3ccc(-c4ccncc4)nn23)c1	JAK2 JH1	cell-free assay	5 µM	56
COc1ncc2cc3ccccc3nc2c1C#N	JAK2 JH1	cell-free assay	5 µM	88
CC(=O)N1CCC(c2ccc(C(=O)NC3=NCCN3)cc2C(F)(F)F)CC1	JAK2 JH1	cell-free assay	1 µM	100
C[C@@H]1CN(c2ccc3ncc(-c4ccc5[nH]nc(C6CC6)c5c4)n3n2)C[C@H](C)O1	Tyrosine-protein kinase JAK2 (JAK2, Homo sapiens, UniProt O60674)	binding	0.5 µM	87
Cn1nc(C(F)(F)F)cc1-c1cnc(N2CCc3cc(S(=O)(=O)Nc4c(F)cc(Cl)cc4F)cc(N4CCCC4=O)c32)nc1	JAK2 JH1	cell-free assay	1 µM	82
Cc1cnc(Nc2ccc(C(=O)N3CCC(N4CCCC4)CC3)cc2)nc1-c1cc2ccccc2s1	JAK2 JH1	binding	1 µM	0
CCc1ccccc1C(=O)Nc1n[nH]c2c(C)c(F)c(C3C(C#N)=C(C)N(C)C(C)=C3C#N)cc12	JAK2 JH1	cell-free assay	1 µM	100
N[C@@H]1CCN(c2nccc(-c3cnn4ncccc34)n2)C1	JAK2 JH1	cell-free assay	1 µM	100
